Source: PubChem (several laboratories)
Most compounds without a hit are left out; they make up all but 2.6% or so of the library.
Platelet DG rel = inhibitors of platelet dense granule secretion, primary screen, cell-based, MLPCN, human platelets. AID 1663, 2009. human platelet-rich plasma, SFLLRN dense granule ATP release, luminescence. inhibition, %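 (compounds screened at 7.5 µM in platelet-rich plasma)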. 300,000 compounds, 0.22% hits;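 active = mean replicate score, as percent of positive control, at or above 50; inconclusive = mean below 50 but at least one replicate at or above 50; inactive = mean and every replicate below 50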
Rce1 inh = yeast Rce1p protease inhibitors, primary screen, biochemical, fluorescence, cell-free homogeneous; 290,000 compounds, 0.27% hits; calls only; yeast membranes, quenched prenylated peptide cleavage fluorescence; CAAX prenyl protease 2 (Saccharomyces cerevisiae (strain ATCC 204508 / S288c)), Q03530;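 active = fall in fluorescence gain of 50% or more versus controls, with final raw signal at or below 3038400; inconclusive = same 50% fall but final raw signal above 3038400; inactive = fall in fluorescence gain under 50%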;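 note: plate controls were neutral control wells for no effect and wells lacking membranes for full effect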
VLA-4 inh = inhibition in human VLA-4 binding assay, primary screen, VLA-4 allosteric modulator project, MLPCN library, flow cytometry, VLA-4 expressing cells | Integrin alpha-4 (Homo sapiens), P13612 | ligand binding flow cytometry | inhibition, % (about 7 µM as worked out from the volumes in the protocol) | 330,000 compounds, 0.2% hits; in the data active = inhibition above about 50%
Target sequence (P13612 whole entry, looked up): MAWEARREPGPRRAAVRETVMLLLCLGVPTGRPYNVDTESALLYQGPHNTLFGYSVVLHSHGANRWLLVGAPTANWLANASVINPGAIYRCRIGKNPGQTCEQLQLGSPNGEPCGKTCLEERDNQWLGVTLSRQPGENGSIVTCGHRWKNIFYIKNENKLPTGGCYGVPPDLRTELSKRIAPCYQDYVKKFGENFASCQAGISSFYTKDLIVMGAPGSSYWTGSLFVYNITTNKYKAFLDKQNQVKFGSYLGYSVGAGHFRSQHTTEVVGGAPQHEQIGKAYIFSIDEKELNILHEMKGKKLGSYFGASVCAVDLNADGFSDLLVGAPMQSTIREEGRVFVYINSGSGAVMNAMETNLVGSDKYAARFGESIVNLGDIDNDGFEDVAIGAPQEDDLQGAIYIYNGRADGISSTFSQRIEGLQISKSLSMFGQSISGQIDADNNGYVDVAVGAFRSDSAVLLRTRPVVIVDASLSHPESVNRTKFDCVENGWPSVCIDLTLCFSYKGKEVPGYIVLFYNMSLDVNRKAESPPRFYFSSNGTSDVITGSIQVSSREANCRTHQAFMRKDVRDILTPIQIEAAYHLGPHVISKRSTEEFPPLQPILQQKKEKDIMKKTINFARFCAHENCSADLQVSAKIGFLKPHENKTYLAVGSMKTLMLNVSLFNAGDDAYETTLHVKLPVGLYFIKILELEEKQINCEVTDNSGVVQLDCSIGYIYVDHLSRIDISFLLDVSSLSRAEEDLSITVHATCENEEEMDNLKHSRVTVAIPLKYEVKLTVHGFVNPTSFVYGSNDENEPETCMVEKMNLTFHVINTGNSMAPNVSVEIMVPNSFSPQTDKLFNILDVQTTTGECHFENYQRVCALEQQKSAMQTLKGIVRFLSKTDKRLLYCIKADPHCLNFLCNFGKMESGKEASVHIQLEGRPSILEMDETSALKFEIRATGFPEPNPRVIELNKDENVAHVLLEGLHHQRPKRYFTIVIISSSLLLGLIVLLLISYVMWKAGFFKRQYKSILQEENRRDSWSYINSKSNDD
TAAR1 antag = human TAAR1 antagonists, primary screen, Fluo-8 calcium fluorescence, CHO RD-HGA16 cells; antagonist; inhibition, % at 3 µM; 360,000 compounds, 1.5% hits;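 active = inhibition above a per-plate cutoff, the mean inhibition of test compounds on that plate plus 3 SD, cut at about 49% in these data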;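 note: 0% = DMSO plus EC80 beta-PEA response and 100% = DMSO alone without agonist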
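Test system – hTAAR1-expressing CHO RD-HGA16 cells, Gα16-coupled · Also added – β-PEA at EC80 concentration, post-compound challenge · Compound – 3 µM, single point · Incubation – dye loading 75 min at 37 °C, then 30 min room temperature · Measured by – Fluo-8 intracellular calcium dye fluorescence, real-time kinetic reads · Benchmarks – vehicle and agonist controls · Replicates – singlicate, one well per test compound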
TAAR1 ag = human TAAR1 agonists, primary screen, Fluo-8 calcium fluorescence, CHO RD-HGA16 cells; Trace amine-associated receptor 1 (Homo sapiens), Q96RJ0; vehicle wells 0%, saturating PEA agonist 100%; activation, % at 3 µM; 360,000 compounds, 0.99% hits; AID 624467, 2012;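 active = activation above the mean activation of all test compounds in the run plus 3 SD, cut at about 38% in these data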
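Assay system: CHO-derived RD-HGA16 cells with stable Gα16 and human TAAR1; timing: 17-24 h seeding, 75 min 37 °C dye, 30 min RT; read-out: % activation from peak over basal fluorescence ratio, DMSO-to-PEA scaled; measured by: kinetic Fluo-8 calcium fluorescence; benchmarks: low control DMSO, high control PEA (EC100); doses: 3 µM single concentration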
VLA-4 mod pick = retest of VLA-4 allosteric modulators, confirmation, cell-based, cherry-picked plates, U937, HUTS-21 LIBS antibody | shares compounds with VLA-4 inh | U937 cells, HUTS-21 LIBS mAb binding, flow cytometry; LDV ligand present at threefold Kd | inhibition, % at 6.7 µM | 1,300 compounds, 2% hits | AID 2813, 2010; in the data active = inhibition above about 40%;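 note: 0% = ligand without compound and 100% = no ligand background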
nonsel antag count = nonselective antagonists in TAAR1 counter-screen cells, counter-screen for hTAAR1 antagonist project, cell-based, fluorescence, calcium | shares compounds with TAAR1 antag | counterscreen cell line, antagonist mode | inhibition, % at 3 µM | 2,400 compounds, 77% hits | AID 651780, 2012; in the data active = inhibition above about 22%;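 note: CHO-Ga16 host cells stimulated with ATP at an EC80 level; 0% = agonist EC80 plus vehicle and 100% = vehicle without agonist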
TAAR1 antag conf = human TAAR1 antagonists, retest of hits, confirmation, cell-based, fluorescence; shares compounds with TAAR1 antag; TAAR1-expressing cells, fluorescence antagonist read-out; inhibition, % at 3 µM; 2,400 compounds, 40% hits; AID 651785, 2012; in the data active = inhibition above about 49%;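 note: CHO-Ga16 host cells challenged with agonist PEA near its EC80; 0% = agonist at EC80 plus vehicle and 100% = vehicle with no agonist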
Ga16 ag counter = calcium activation in Ga16-expressing cells, counter-screen for TAAR1 antagonist project, cell-based, fluorescence. shares compounds with TAAR1 antag. agonist counterscreen. activation, % at 3 µM. 2,400 compounds, 18% hits. AID 651953, 2012; in the data active = activation above about 12%;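 note: 0% = vehicle wells and 100% = saturating stimulus response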
TAAR1 ag count = TAAR1 activation by candidate antagonists – cell-based, fluorescence, counter-screen for TAAR1 antagonist project. shares compounds with TAAR1 antag. AID 651955, 2012. hTAAR1 cell line, agonist mode. 2,400 compounds, 2% hits. activation, % at 3 µM; in the data active = activation above about 37%;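 note: CHO cells stably expressing TAAR1 with calcium dye readout; 0% = DMSO vehicle and 100% = full agonist response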
An asterisk follows results filed as active; i = inactive; ? = inconclusive; . = no result given.

SMILES | Platelet DG rel | Rce1 inh | VLA-4 inh | TAAR1 antag | TAAR1 ag | nonsel antag count | TAAR1 antag conf | Ga16 ag counter | TAAR1 ag count | others
CNCCc1ccccc1 | -1 | i | -12 | . | . | . | . | . | .
Cc1ccsc1/C=C1\C(=O)NC(=S)N(C)C1=O | -2 | i | 46 | -6 | 2 | . | . | . | . | VLA-4 mod pick=34
c1ccc(-c2nc3ccccc3nc2-c2ccc(CN3CCC(n4nnc5ccccc54)CC3)cc2)cc1 | . | . | . | 51* | 1 | 16 | 32 | 0 | -2
O=c1[nH]c2ccccc2n1C1CCN(C(CCc2ccccc2)c2nnnn2C2CCCCC2)CC1 (stereo unspecified) | . | . | . | 58* | 9 | 26* | 46 | 4 | 11
O=c1c2ccccc2nc(CNc2ccccc2)n1-c1ccccc1 | 5 | i | 1 | -36 | 0 | . | . | . | .
NC(=O)Cn1cc(C(=O)c2ccccc2)c2ccccc21 | -6 | i | -7 | 0 | -1 | . | . | . | . | VLA-4 mod pick=0
C=CCn1c(O)c(C(C)=NC2CCN(Cc3ccccc3)CC2)c(=O)[nH]c1=O | -7 | i | -1 | -20 | 0 | . | . | . | .
COc1ccc(CC2C(=O)NC(C)C(=O)N(C)C3C(=O)N(C)C(Cc4ccc(O)c(c4)Oc4ccc(cc4)C3O)C(=O)NC(C)C(=O)NC(C)C(=O)N2C)cc1 (stereo unspecified) | . | . | . | -10 | 1 | . | . | . | .
COc1cc(C(=O)OC2C[C@H]3CC[C@@H](C2)N3)ccc1O (stereo partly specified) | 2 | i | 2 | -7 | -1 | . | . | . | . | VLA-4 mod pick=-3
CN1C2CCC1CC(OC(=O)c1cc(Cl)cc(Cl)c1)C2 (stereo unspecified) | -15 | i | 93* | 2 | 7 | . | . | . | . | VLA-4 mod pick=-1
COc1cccc(-c2ccc3c(c2)C2c4cnnn4-c4ccccc4C(=O)N2CC3)c1 (stereo unspecified) | . | . | . | 2 | 0 | . | . | . | .
COC(=O)C1CN(C#N)N(c2ccc(Cl)cc2)C12c1ccccc1-c1ccccc12 (stereo unspecified) | . | i | 62* | . | . | . | . | . | . | VLA-4 mod pick=53*
CN1CCN(CCC(=O)OC2CC3CCC(C2)N3C)CC1 (stereo unspecified) | -21 | i | 12 | -1 | 12 | . | . | . | .
CCOP(=O)(OCC)C(O)c1cccnc1 (stereo unspecified) | 6 | i | 9 | -26 | 2 | . | . | . | .
CSCCC(c1nnnn1C1CCCC1)N1CCC2(CC1)C(=O)NCN2c1ccccc1 (stereo unspecified) | . | . | . | 15 | 7 | . | . | . | .
Cc1cccc(C)c1-n1nnnc1C(C1CC1)N1CCC(n2c(=O)[nH]c3ccccc32)CC1 (stereo unspecified) | . | . | . | 19 | 2 | . | . | . | .
COc1ccc(C(=O)OC2CC3CCC(C2)[N+]3(C)[O-])cc1OC (stereo unspecified) | 13 | i | 6 | -12 | 5 | . | . | . | . | VLA-4 mod pick=0
Brc1ccc2c(c1)-n1nncc1CNC2 | . | . | . | -17 | 2 | . | . | . | .
CCOC(=O)c1ccc(NC(=O)c2c(O)[nH]c(=O)[nH]c2=O)cc1 | 14 | i | 9 | 8 | 14 | . | . | . | .
O=C(NCCN1CCC2(CC1)C(=O)NCN2c1ccccc1)c1cccs1 | . | . | . | 6 | 17 | . | . | . | .
COc1cccc(-c2sc3ccccc3c2-c2ccc(OCCN3CCOCC3)cc2)c1 | . | . | 17 | 27 | 16 | . | . | . | . | VLA-4 mod pick=-1
CSCCC(c1nnnn1-c1c(C)cccc1C)N1CCC(n2c(=O)[nH]c3ccccc32)CC1 (stereo unspecified) | . | . | . | 53* | 11 | 24* | 55* | 7 | 14
O=C(O)CCl | . | . | . | 7 | 0 | . | . | . | .
Cc1nc2ccccc2c(=O)n1-c1cccc(C(F)(F)F)c1 | 5 | i | 0 | -12 | 5 | . | . | . | .
Cc1cccc(NP(=O)(Oc2ccccc2)Oc2ccccc2)c1C | 27 | i | -12 | 73* | 5 | 24* | 44 | 6 | 3
SMILES | Platelet DG rel | Rce1 inh | VLA-4 inh | TAAR1 antag | TAAR1 ag | nonsel antag count | TAAR1 antag conf | Ga16 ag counter | TAAR1 ag count | others
CSCCC(c1nnnn1C1CCCC1)N1CCC(n2c(=O)[nH]c3ccccc32)CC1 (stereo unspecified) | . | . | . | 56* | 23 | 23* | 48 | 8 | 21
COC(=O)c1ccc(NC(=O)CSc2nc3ccc(N4C(=O)C5C6C=CC(C6)C5C4=O)cc3s2)cc1 (stereo unspecified) | 2 | i | 5 | 88* | 32 | 41* | 65* | 17* | 16
Oc1ccc(O)c2c1C1(Cl)C(Cl)=C(Cl)C2(Cl)C1(Cl)Cl | . | . | . | 26 | 3 | . | . | . | .
CN1CC[C@@H]2CN[C@H](c3ccccc3)C[C@@H]21 | . | . | . | -7 | 0 | . | . | . | .
Clc1ccc(COC(Cn2ccnc2)c2ccc(Cl)cc2Cl)cc1 (stereo unspecified) | 0 | i | 10 | 49* | 6 | 16 | 43 | 22* | 37
O=P(Nc1ccccc1)(Oc1ccccc1)Oc1ccccc1 | 10 | i | -14 | 74* | 8 | 27* | 59* | 8 | 6
O=C(OC1CC2CCC(N2)C1C(=O)O)c1ccccc1 (stereo unspecified) | . | . | -6 | 2 | 1 | . | . | . | . | VLA-4 mod pick=3
Oc1c(Cl)cccc1Cc1cc(Cl)cc(Cl)c1O | . | . | . | 18 | 0 | . | . | . | .
O=P(NC(c1ccccc1)c1ccccc1)(Oc1ccccc1)Oc1ccccc1 | 8 | i | 5 | 64* | 5 | 32* | 65* | 7 | 4
